Results: ChEMBL document CHEMBL1130178, “Synthesis and evaluation of novel fluorinated methotrexate derivatives for application to rheumatoid arthritis treatment” (J Med Chem, 1997)
pIC50: −log10 of the molar value. Values after ≈ are worked out from the molar mass of the structure shown.

Tests used:
T-cell [1] = test: Inhibitory activity against Con A-stimulated Tcell proliferation.; format: functional, cell-based, Mus musculus
Outline: (§1)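 Mouse spleen cells stimulated with mitogen, concanavalin A for T cells or lipopolysaccharide for B cells; inhibition of proliferative response measured, IC50 in ng/mL.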

[2] = Inhibitory activity against LPS-stimulated B cell proliferation.; format: functional, cell-based, Mus musculus; outline: as §1
[3] = Safety index = Ratio of lethal dose / suppressive dose value; format: toxicity; conditions: for selectivity ratio: read-out: Safety index
Outline: (§2)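 Female BDF1 mice (6 weeks old) were immunized iv with 1 × 10^8 SRBC, then given the test compound's sodium salt in water per os on days 1–3. Serum was taken on day 7 and serially two-fold diluted in PBS with 5 × 10^-5 M 2-mercaptoethanol. 1% SRBC was added, plates were held 14 h at 25 °C, and hemagglutination titer was read visually. Lethal dose is the dose (mg/kg) at which one mouse died; index = lethal dose / dose giving 75% suppression.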

EL4 = test: Inhibitory growth of EL4 thymoma cell line from C57BL/6 mice; format: functional, cell-based; conditions: Mus musculus
Outline: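 EL4 thymoma cells (C57BL/6 origin), 4 × 10^4 per well, exposed to compound in DMSO at final 0–50 μg/mL for 1 day at 37 °C, 5% CO2, humidified air; proliferation then measured.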

[4] = Compound dose causing lethality in mice; format: toxicity; conditions: mouse, in vivo; outline: as §2
Mus musculus [5] = species on record: Mus musculus; test: Compound dose suppressing antibody production by 75% in mice; format: functional
Outline: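 Female BDF1 mice (6 weeks old) immunized i.v. with 1 × 10^8 SRBC; sodium salt dissolved in water given orally days 1–3. Serum taken day 7; two-fold serial dilutions in PBS with 5 × 10^-5 M 2-mercaptoethanol mixed with 1% SRBC, 14 h at 25 °C; hemagglutination titer read visually. Dose giving 75% suppression, mg/kg.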

Rattus norvegicus = species on record: Rattus norvegicus; test: Effect on RA model was examined using adjuvant arthritis in rats.; format: functional
Outline: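 Female Lewis rats (7 weeks, 140–160 g) sensitized by s.c. injection into left hind paw of liquid paraffin containing 0.5 mg Mycobacterium butyricum. 0.6% suspension in arabic gum given orally 5 days/week from day 1 (12 doses). Uninjected paw volume measured by plethysmometer until day 17; ED50 from inhibition versus vehicle control.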

[6] = Lethal dose in rats.; format: toxicity; conditions: rat, in vivo
[7] = Ratio of LD50 / ED50 value against adjuvant arthritis in rats.; format: functional
Outline: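 Female Lewis rats (7 weeks, 140–160 g) sensitized by subcutaneous injection into left hind paw of 0.05 mL liquid paraffin containing 0.5 mg Mycobacterium butyricum. Compound given orally as 0.6% suspension in arabic gum, five days a week from day 1 (12 days total). Uninjected paw volume measured by plethysmometer until day 17; inhibition versus vehicle control gives ED50; index is LD50/ED50.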

Mus musculus [8] = test: secondary antibody response in mice at 0.625 mg/kg; format: functional
Outline: (§3)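 Female BDF1 mice (6 weeks old) immunized i.v. with 1 × 10^5 SRBC on days 0, 7 and 14; sodium salt in water given orally 5 days/week from day 0 (15 doses). Serum taken day 20; hemagglutination titer by serial two-fold dilution with 1% SRBC, 14 h at 25 °C, read visually; mean log2 titer ± SD.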

Mus musculus [9] = test: secondary antibody response in mice at 2.5 mg/kg; format: functional; outline: as §3
Mus musculus [10] = test: secondary antibody response in mice at 1.25 mg/kg; format: functional; outline: as §3
T-cell [11] = test: Inhibitory activity against Con A-stimulated T cell proliferation.; format: functional, cell-based; conditions: Mus musculus; outline: as §1
[12] = Mus musculus, T-cell, read-out: IC50
[13] = Rattus norvegicus, read-out: ED50

## Nc1nc(N)c2nc(CNc3ccc(C(=O)N[C@@H](CC(F)C(=O)O)C(=O)O)cc3C(F)(F)F)cnc2n1 (stereo in doubt; 2ve)
T-cell [1]; t-cell
  IC50: 8 ng/mL (≈ 0.0152 µM)
[2]
  IC50: 14.3 ng/mL (≈ 0.0272 µM)

## Cc1cc(C(=O)N[C@@H](CC(F)C(=O)O)C(=O)O)ccc1NCc1cnc2nc(N)nc(N)c2n1 (stereo in doubt; form 1)
[3]
  selectivity ratio: 40
EL4
  pIC50: < 4.00
[4]
  Lethal dose: 12.5 mg/kg
T-cell [1]; [12]
  IC50: 7.8 ng/mL (≈ 0.0165 µM)
[2]
  IC50: 9.9 ng/mL (≈ 0.021 µM)
Mus musculus [5]
  Suppressive dose: 0.31 mg/kg

## CN(Cc1cnc2nc(N)nc(N)c2n1)c1ccc(C(=O)N[C@@H](CC(F)C(=O)O)C(=O)O)cc1 (stereo in doubt; 2ie)
[3]
  selectivity ratio: 12
[4]
  Lethal dose: 600 mg/kg
T-cell [1]; t-cell
  IC50: 25.9 ng/mL (≈ 0.0548 µM)
[2]
  IC50: 21 ng/mL (≈ 0.0445 µM)
Mus musculus [5]
  Suppressive dose: 50 mg/kg

## Nc1nc(N)c2nc(CNc3ccc(C(=O)N[C@@H](CC(F)C(=O)O)C(=O)O)cc3Br)cnc2n1 (stereo partly drawn)
Rattus norvegicus; [13]
  ED50: 0.43 mg/kg
[6]; read-out: LD50
  LD50: 20 mg/kg
[3]
  selectivity ratio: > 80
[7]
  Ratio: 46.5
EL4
  pIC50: < 4.00
[4]
  Lethal dose: > 200 mg/kg
T-cell [1]; [12]
  IC50: 2.1 ng/mL (≈ 0.00391 µM)
[2]
  IC50: 8.2 ng/mL (≈ 0.0153 µM)
Mus musculus [5]
  Suppressive dose: 5 mg/kg

## CCCc1cc(C(=O)N[C@@H](CC(F)C(=O)O)C(=O)O)ccc1NCc1cnc2nc(N)nc(N)c2n1 (stereo in doubt; form 1)
[3]
  Safety index: 40
EL4
  pIC50: < 4.00
[4]
  Lethal dose: 200 mg/kg
T-cell [1]; [12]
  IC50: 5.3 ng/mL (≈ 0.0106 µM)
[2]
  IC50: 22.2 ng/mL (≈ 0.0444 µM)
Mus musculus [5]
  Suppressive dose: 10 mg/kg

## CCc1cc(C(=O)N[C@@H](CC(F)C(=O)O)C(=O)O)ccc1NCc1cnc2nc(N)nc(N)c2n1 (stereo in doubt; form 1)
Rattus norvegicus; [13]
  ED50: 0.8 mg/kg
[6]; read-out: LD50
  LD50: 20 mg/kg
Mus musculus [8]; 0.625 mg/kg
  Log2: 4.8
[3]
  selectivity ratio: 160
[7]
  Ratio: 25
EL4
  pIC50: < 4.00
Mus musculus [9]; 2.5 mg/kg
  Log2: 3.2
[4]
  Lethal dose: 100 mg/kg
T-cell [1]; [12]
  IC50: 3.8 ng/mL (≈ 0.00781 µM)
[2]
  IC50: 9.7 ng/mL (≈ 0.0199 µM)
Mus musculus [5]
  Suppressive dose: 1.25 mg/kg
Mus musculus [10]; 1.25 mg/kg
  Log2: 3.8

## CN(Cc1cnc2nc(N)nc(N)c2n1)c1ccc(C(=O)N[C@@H](CC(F)C(=O)O)C(=O)O)cc1 (stereo in doubt; 2it)
EL4
  pIC50: < 4.00
T-cell [1]; t-cell
  IC50: 64.6 ng/mL (≈ 0.137 µM)
[2]
  IC50: 61.5 ng/mL (≈ 0.13 µM)
Mus musculus [5]
  Suppressive dose: >400 mg/kg

## Cc1cc(C(=O)N[C@@H](CC(F)C(=O)O)C(=O)O)sc1N(C)Cc1cnc2nc(N)nc(N)c2n1 (stereo in doubt; form 1)
[3]
  Safety index: > 18
EL4
  pIC50: < 4.00
[4]
  Lethal dose: > 180 mg/kg
T-cell [1]; t-cell
  IC50: 11.5 ng/mL (≈ 0.0234 µM)
[2]
  IC50: 14.9 ng/mL (≈ 0.0303 µM)
Mus musculus [5]
  Suppressive dose: 10 mg/kg

## Cc1cc(C(=O)N[C@@H](CC(F)C(=O)O)C(=O)O)sc1N(C)Cc1cnc2nc(N)nc(N)c2n1 (stereo in doubt; form 2)
Rattus norvegicus; [13]
  ED50: 0.8 mg/kg
[6]; read-out: LD50
  LD50: 46 mg/kg
[3]
  Safety index: 60
[7]
  Ratio: 57.5
[4]
  Lethal dose: 150 mg/kg
T-cell [1]; t-cell
  IC50: 3.8 ng/mL (≈ 0.00772 µM)
[2]
  IC50: 5.1 ng/mL (≈ 0.0104 µM)
Mus musculus [5]
  Suppressive dose: 5 mg/kg

## Cc1cc(C(=O)N[C@@H](CC(F)C(=O)O)C(=O)O)ccc1NCc1cnc2nc(N)nc(N)c2n1 (stereo in doubt; form 2)
[3]
  Safety index: 80
[4]
  Lethal dose: 100 mg/kg
T-cell [1]; t-cell
  IC50: 10.7 ng/mL (≈ 0.0226 µM)
[2]
  IC50: 16.5 ng/mL (≈ 0.0349 µM)
Mus musculus [5]
  Suppressive dose: 1.25 mg/kg

## Nc1nc(N)c2nc(CNc3ccc(C(=O)N[C@@H](CC(F)C(=O)O)C(=O)O)cc3C(F)(F)F)cnc2n1 (stereo in doubt; 2vt)
EL4
  pIC50: < 4.00
T-cell [1]; t-cell
  IC50: 16.8 ng/mL (≈ 0.0319 µM)
[2]
  IC50: 19.5 ng/mL (≈ 0.037 µM)
Mus musculus [5]
  Suppressive dose: 5 mg/kg

## Nc1nc(N)c2nc(CNc3ccc(C(=O)N[C@@H](CC(F)C(=O)O)C(=O)O)cc3F)cnc2n1 (stereo partly drawn)
Rattus norvegicus; [13]
  ED50: 0.62 mg/kg
[6]; read-out: LD50
  LD50: 29 mg/kg
Mus musculus [8]
  Log2: 6.2
[3]
  selectivity ratio: 160
[7]
  Ratio: 46.8
EL4
  pIC50: < 4.00
Mus musculus [9]
  Log2: 5.2
[4]
  Lethal dose: 200 mg/kg
T-cell [1]; [12]
  IC50: 9.4 ng/mL (≈ 0.0197 µM)
[2]
  IC50: 22.7 ng/mL (≈ 0.0476 µM)
Mus musculus [5]
  Suppressive dose: 1.25 mg/kg
Mus musculus [10]
  Log2: 6.8

## CCc1cc(C(=O)N[C@@H](CC(F)C(=O)O)C(=O)O)ccc1NCc1cnc2nc(N)nc(N)c2n1 (stereo in doubt; form 2)
Rattus norvegicus
  ED50: 0.89 mg/kg
[6]
  LD50: 10.9 mg/kg
Mus musculus [8]; 0.625 mg/kg
  Log2: 5.4
[3]
  Safety index: 120
[7]
  Ratio: 12.2
Mus musculus [9]; 2.5 mg/kg
  Log2: 4.6
[4]
  Lethal dose: 150 mg/kg
T-cell [1]; t-cell
  IC50: 3.2 ng/mL (≈ 0.00658 µM)
[2]
  IC50: 9.2 ng/mL (≈ 0.0189 µM)
Mus musculus [5]
  Suppressive dose: 2.5 mg/kg
Mus musculus [10]; 1.25 mg/kg
  Log2: 5.2

## CN(Cc1cnc2nc(N)nc(N)c2n1)c1ccc(C(=O)N[C@@H](CCC(=O)O)C(=O)O)cc1 [METHOTREXATE]
Rattus norvegicus; [13]
  ED50: 0.058 mg/kg
[6]; read-out: LD50
  LD50: 0.82 mg/kg
Mus musculus [8]
  Log2: 5.4
T-cell [11]
  IC50: 6.1 ng/mL (≈ 0.0134 µM)
[3]
  selectivity ratio: 64
[7]
  Safety index: 14.1
EL4
  pIC50: 5.80
Mus musculus [9]
  Log2: 4
[4]
  Lethal dose: 40 mg/kg
[2]
  IC50: 12.5 ng/mL (≈ 0.0275 µM)
Mus musculus [5]
  Suppressive dose: 0.625 mg/kg
Mus musculus [10]
  Log2: 4.2

## Nc1nc(N)c2nc(CNc3ccc(C(=O)N[C@@H](CC(F)C(=O)O)C(=O)O)cc3Cl)cnc2n1 (stereo partly drawn)
[3]
  selectivity ratio: 100
EL4
  pIC50: < 4.00
[4]
  Lethal dose: 80 mg/kg
T-cell [1]; [12]
  IC50: 4.3 ng/mL (≈ 0.00872 µM)
[2]
  IC50: 11.8 ng/mL (≈ 0.0239 µM)
Mus musculus [5]
  Suppressive dose: 0.8 mg/kg
